Measured values published in ChEMBL document CHEMBL1147231, “Cytotoxic and antimalarial beta-carboline alkaloids from the roots of Eurycoma longifolia” (J Nat Prod, 2003).
Values after ≈ are worked out from the molar mass of the structure shown. Active and inactive are the calls of the source. No cut-off for these calls is given here.

Legend:
A549 = assay: Cytotoxicity against human A549 cells by SRB assay; assay type: functional; conditions: for EC50: Homo sapiens, A549, read-out: ED50 (the source's name)
Procedure, shortened: (§1)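 Sulforhodamine B assay on human lung (A549) and breast (MCF-7) cancer cell lines; ED50 taken as the compound concentration giving 50% reduction in absorbance at 562 nm relative to untreated cells.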

MCF7 = assay: Cytotoxicity against human MCF7 cells by SRB assay; assay type: functional; conditions: for EC50: Homo sapiens, MCF7, read-out: ED50 (the source's name); procedure, shortened: as §1
Plasmodium falciparum [1] = assay: Antimalarial activity against Plasmodium falciparum W2; assay type: functional, organism-based
Procedure, shortened: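 In vitro drug susceptibility measured by parasite incorporation of radiolabeled hypoxanthine (modified Desjardins method); mefloquine and chloroquine run in parallel as positive controls.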

Plasmodium falciparum [2] = assay: Antimalarial activity against Plasmodium falciparum D6; assay type: functional, organism-based
Procedure, shortened: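 Drug susceptibility in vitro by modified Desjardins method with Milhous modifications. Read-out is parasite incorporation of radiolabelled hypoxanthine. Mefloquine and chloroquine were run in parallel as positive controls.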

Row | IC50 (Plasmodium falciparum [1]) [µg/mL] | Compound | inhibition (INH) (A549) [%] | EC50 (A549) [µg/mL] | EC50 (MCF7) [µg/mL] | Activity (A549) | inhibition (INH) (MCF7) [%] | IC50 (Plasmodium falciparum [2]) [µg/mL]
1 | – | COc1ccc2c3ccnc4ccc(=O)n(c2c1)c43 | 55 | < 2.5 | 4.5 (≈ 18 µM) | – | – | –
2 | 2.34 (≈ 9.89 µM) | O=c1ccc2nccc3c4ccc(O)cc4n1c23 | – | 10 (≈ 42.3 µM) | 19.6 (≈ 83 µM) | – | – | –
3 | – | O=C(O)CCc1nccc2c1[nH]c1ccccc12 | – | – | > 20 | inactive | 8 | –
4 | – | COc1ccc2c3cc[n+]([O-])c4ccc(=O)n(c2c1)c34 | – | 18.5 (≈ 69.5 µM) | 18.9 (≈ 71 µM) | – | – | –
5 | – | COc1ccc2c(c1)[nH]c1c(CCC(=O)O)nccc12 | 7 | > 20 | > 20 | – | 15 | –
6 | 2.24 (≈ 10.2 µM) | O=c1ccc2nccc3c4ccccc4n1c23 [CANTHIN-6-ONE] | – | 3.6 (≈ 16.3 µM) | 7.3 (≈ 33.1 µM) | – | – | –

Row | Compound | IC50 (Plasmodium falciparum [1]) [µg/mL] | inhibition (INH) (A549) [%] | EC50 (A549) [µg/mL] | EC50 (MCF7) [µg/mL] | Activity (A549) | inhibition (INH) (MCF7) [%] | IC50 (Plasmodium falciparum [2]) [µg/mL]
7 | COc1c(O)c2nccc3c4ccccc4n(c1=O)c23 [PICRASIDINE Q] | 3.52 (≈ 13.2 µM) | – | 16.2 (≈ 60.8 µM) | 18.1 (≈ 68 µM) | – | – | 2.96 (≈ 11.1 µM)
